Screens deposited in PubChem by several laboratories.
Arrestin-AP2 inh = human beta-arrestin and AP2 interaction inhibition. FITC-arrestin peptide / GST-AP2 beads, flow cytometry; AP2 beta2 appendage carries R879A mutation. inhibition, % at 10 µM. 340,000 tested, 0.31% active;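 active = inhibition above a set limit, near 3 SD of compounds lacking own fluorescence, cut at about 54% in these data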;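 note: plate controls were DMSO wells for no effect and 5 µM unlabelled arrestin peptide for full effect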
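System: GST-AP2 R879A glutathione beads; medium: PBS, Tween 20 0.05%, BSA 0.1%; reagent: fluorescein-tagged arrestin peptide at 50 nM final; schedule: pre-incubation 12 min, peptide binding 1 h, room temperature; detection: flow cytometry, FL1 (488/535 nm); read-out: inhibition as reduced fluorescein signal on beads, percent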
PLCg1 inh = inhibitors of human phospholipase C gamma1 | P19174 | purified PLC-gamma1, fluorogenic substrate, fluorescence | inhibition, % at 12.2 µM | 370,000 tested, 0.84% active | AID 720700; in the data active = inhibition above about 9.5%
NTR1 agonist = NTR1 (human) agonism; NTR1-U2OS beta-arrestin-GFP spot imaging, agonist mode; 330,000 tested, 0.17% active; P30989; activation, % at 20 µM;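 active = activation at or above 40% of the spot to cytoplasm intensity ratio, with at least 20 cells analyzed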;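 note: 0% = DMSO without peptide and 100% = 100 nM NTR1 peptide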
Target sequence (P30989 whole entry, looked up): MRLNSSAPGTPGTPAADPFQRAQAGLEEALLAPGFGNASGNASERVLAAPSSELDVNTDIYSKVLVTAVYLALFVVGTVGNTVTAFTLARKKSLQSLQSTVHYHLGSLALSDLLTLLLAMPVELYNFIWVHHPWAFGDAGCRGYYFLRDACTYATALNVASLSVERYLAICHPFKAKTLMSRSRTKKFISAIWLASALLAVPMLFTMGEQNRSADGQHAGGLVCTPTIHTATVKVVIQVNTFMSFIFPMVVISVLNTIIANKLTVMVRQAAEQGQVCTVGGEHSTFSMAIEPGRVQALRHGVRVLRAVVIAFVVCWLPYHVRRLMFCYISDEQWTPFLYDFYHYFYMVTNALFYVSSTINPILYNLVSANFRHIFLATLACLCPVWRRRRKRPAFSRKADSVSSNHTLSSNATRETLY
PLC-beta3 inh = blocks human PLC-beta3 enzyme activity. inhibition, % at 12.2 µM. Purified PLC-beta3, fluorogenic substrate, fluorescence. 370,000 tested, 0.18% active; in the data active = inhibition above about 11%;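 note: 0% = median of compound wells on plate and 100% = full blocker control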
Arr AP2 CP1 = inhibitors of human beta-arrestin and AP2 interaction; inhibition, % at 10 µM; shares compounds with Arrestin-AP2 inh; GST-AP2 beads, FITC arrestin peptide binding, flow cytometry; GST-fused beta2-adaptin appendage, R879A mutant; AID 504908; 1,300 tested, 2% active;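 active = inhibition above a set limit, roughly 3 SD of non-fluorescent compound noise, cut at about 38% in these data; inactive = inhibition at or below that limit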;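 note: loss of bead fluorescence from 50 nM FITC arrestin peptide bound to appendage; 0% = negative control wells and 100% = excess unlabelled arrestin peptide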
GST GSH counter = GST-GSH bead binding interference, counter-screen. 1,300 tested, 2% active. AID 588338. shares compounds with Arrestin-AP2 inh. GST-fluorescein binding to GSH beads, fluorescence. inhibition, % at 10 µM;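 active = inhibition above 50%, about 3 SD of the inhibition seen with non-fluorescent compounds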;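 note: fluorescein maleimide labelled GST captured on 4 micron glutathione beads; higher means more loss of bead fluorescence from quenching or blocked binding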
* hit, by the source's call; i = inactive; · = not tested or not shown. Hits are enriched below; roughly 1.3% of the tested compounds scored in any of these assays.

SMILES	Arrestin-AP2 inh	PLCg1 inh	NTR1 agonist	PLC-beta3 inh	Arr AP2 CP1	GST GSH counter
COc1cccc(C(=O)Nc2ccc(NC(=O)c3ccco3)c(Cl)c2)c1	56*	-3	1	10	1	-6
CCOC(=O)c1oc2cccc(O)c2c1C	11	-78	-2	-85	·	·
Cc1ccc(S(=O)(=O)N2[C@@H](c3ccc(Cl)cc3)C(C(=O)O)=CC[C@H]2c2cccc(Cl)c2)cc1	-11	-1	2	-2	·	·
CC1(C(=O)NCc2cccc(C(F)(F)F)c2)CCN1Cc1cc2ccccc2o1 (stereo not drawn)	·	1	·	-8	·	·
O=C(c1ccccc1)c1ccc(OCC(O)CNCc2ccc(F)cc2)cc1 (stereo not drawn)	7	9	·	0	·	·
CC1=C2N=C(N)N(Cc3ccccc3)C(Cc3ccccc3)C2n2c(=O)n(-c3ccccc3)c(=O)n2C1 (stereo not drawn)	·	7	·	7	·	·
COCC(=O)Nc1nc2n(n1)C(c1ccc(Cl)cc1)CC(c1ccc(OC)cc1)N2 (stereo not drawn)	80*	i	2	i	2	-3
CC(C)CSc1nc2ccccc2n1CC(=O)O	55*	2	1	3	-2	3
Cn1ccc(C(=O)OCC(=O)Nc2cccc3ccccc23)n1	59*	3	-1	-4	-6	-4
COc1ccc(NC(=O)c2cccc3c(Br)cccc23)cc1	12	1	2	-9	·	·
Cc1noc(C)c1S(=O)(=O)Nc1ccc2c(c1)C(=O)N([C@H](C)CO)C[C@H](C)[C@@H](CN(C)Cc1ccc(C(=O)O)cc1)O2	60*	-4	2	-8	7	10
CCCNC(=O)Cn1nc([N+](=O)[O-])c([N+](=O)[O-])c1C	-10	2	0	1	·	·
COc1ccc(OCCOc2ccc(S(=O)(=O)N3CCCC3)cc2[N+](=O)[O-])cc1	2	-6	-2	-5	·	·
O=C(Nc1cccc(F)c1)c1cc(S(=O)(=O)N2CCOCC2)ccc1N1CCCC1	29	·	-1	·	-4	-2
O=C(COc1ccccc1C(=O)O)Nc1cccc2ccccc12	1	1	-2	-4	·	·
COC(=O)[C@]12C[C@H](CC(=O)N3CCOCC3)C(=O)N(Cc3cccc4ccccc34)C1=C[C@H](C(C)(C)C)O[C@@H]2C	·	1	·	-1	·	·
Cn1c(=O)c(C(=O)NNC(=O)c2ccccc2Br)c(O)c2ccccc21	56*	-2	0	-14	-7	4
CNS(=O)(=O)c1cccc(C(=O)NCC2(N3CCCCC3)CCCCC2)c1	-26	1	0	-8	·	·
Cc1cc(NC(=O)c2ccc(F)cc2F)n(-c2nc3ccccc3[nH]2)n1	12	·	2	·	26	2
CC(=O)c1cc(-c2ccc3[nH]ccc3c2)c(=O)n2c1CCC2	·	-12	·	-16	·	·
CC(NC(=O)c1cc2cc([N+](=O)[O-])ccc2oc1=O)C1CCCO1 (stereo not drawn)	-12	3	0	-4	·	·
Cc1ccc(Cl)cc1NC(=O)N(C)CCOC(=O)Nc1cccc(Cl)c1	·	4	·	-1	·	·
Cc1cc(C)nc(NS(=O)(=O)c2ccc(NC(=S)NC(=O)c3ccco3)cc2)n1	58*	3	1	1	-5	-5
CCC(C)(C)NC(=O)C(c1cccnc1)N(C(=O)c1csnn1)c1ccccc1 (stereo not drawn)	54*	0	-1	-2	0	-8
Cc1ccc(CN(C(=O)c2ccccc2C)C2CCS(=O)(=O)C2)o1 (stereo not drawn)	56*	-2	0	-7	3	7
SMILES	Arrestin-AP2 inh	PLCg1 inh	NTR1 agonist	PLC-beta3 inh	Arr AP2 CP1	GST GSH counter
COc1ccc(CNS(=O)(=O)c2ccccc2Br)c(OC)c1	·	3	·	2	·	·
CCOC(=O)[C@]12CCCC=C1N(CCCOC)C(=O)[C@@H]2CC(=O)N1CCSCC1	·	9	·	1	·	·
Cc1ccccc1CC(=O)Nc1ccc2c(c1)CCC2	60*	-3	1	-2	-2	-1
C=CCN(C)CC#CCCCCl	·	-1	·	0	·	·
Cc1ccc(Sc2c(O)c3ccccc3n(C)c2=O)cc1	-3	-9	·	-11	·	·
CCOc1ccc(N(CC(=O)NC2CCCC2)C(=O)CCC(=O)Nc2nc(C)cs2)cc1	-4	1	1	-3	·	·
COc1cc(NC(=O)C2CCCN(S(=O)(=O)c3ccc(Br)s3)C2)cc(OC)c1 (stereo not drawn)	·	2	·	-2	·	·
CC1(C)CC2(CCO1)N1CC3(C)CN2CC(C)(C1)C3=O (stereo not drawn)	84*	6	-2	4	-1	-3
COC(=O)[C@]12C[C@H](CC(=O)N3CCC(c4ccccc4)CC3)C(=O)N(Cc3ccc(Cl)cc3Cl)C1=C[C@H](C1CCCC1)O[C@@H]2C	·	1	·	0	·	·
Cc1ccc(NS(=O)(=O)c2cccc(C(=O)N3CCCC(C)C3)c2)cc1 (stereo not drawn)	58*	1	0	-1	24	4
O=C(CNCc1ccccc1[N+](=O)[O-])N1CCC2(CC1)OCCO2	·	-4	·	-5	·	·
O=C(Cc1ccccc1F)Nc1ccc2c(c1)CCC2	3	3	1	-1	·	·
Cc1ccc(C(=O)n2ccc3ccc(-c4ccc5ccn(Cc6ccc(C#N)cc6)c5c4)cc32)cc1	·	-86	·	-135	·	·
COc1ccccc1C(=O)CSc1nnc(-c2ccncc2)n1-c1ccc(Cl)cc1	·	1	·	1	·	·
COC[C@@H]1CCCN1c1cccc2c1S(=O)(=O)N(C1CC1)CC[C@@H](C)O2	·	-25	·	-32	·	·
CCCS(=O)(=O)c1nc(S(=O)(=O)c2ccc(C)cc2)c(N2CCC(C(N)=O)CC2)s1	61*	-3	1	-7	-4	-6
CCOC(=O)c1sc(=S)n(-c2ccccc2Cl)c1C	20	3	1	-2	·	·
CCN(CC)C(=S)NC(=O)c1cc(OC)c(OC)c(OC)c1	57*	5	0	3	-13	-6
O=C(CSc1nc2ccccc2n1Cc1ccccc1Cl)N/N=C\c1cccc(Oc2ccccc2)c1	·	1	·	0	·	·
CC(C)C(=O)OCC(=O)Nc1ccc(N=Nc2ccccc2)cc1	56*	6	·	6	-4	-4
CCN1CCN(C(c2ccccc2)c2nnnn2C(C)(C)C)CC1 (stereo not drawn)	·	1	·	0	·	·
O=C(CNS(=O)(=O)c1ccccc1F)OCC(=O)c1c[nH]c2ccccc12	2	2	4	-8	·	·
COc1cc(C2C(C(C)=O)=C(O)C(=O)N2CCN(C)C)ccc1O (stereo not drawn)	69*	-2	0	-2	5	-5
Cc1ccc(NC(=O)Cn2nnc(-c3ccccc3F)n2)cc1C	·	1	·	-6	·	·
Cc1ccc2nc(SCC(=O)Nc3ccc(Br)cc3)nc(=O)n2c1	56*	5	1	2	-10	-1
CCOC(=O)C(=Cc1ccc(OCc2ccc([N+](=O)[O-])cc2)c(OC)c1)C(=O)OCC	81*	0	21	0	-21	-6
CCN(CC)c1ccc(NS(=O)(=O)c2ccc(-c3ccc(=O)[nH]n3)o2)c(C)c1	57*	0	0	-8	2	6
